Consider 36 molecules from ChEMBL document CHEMBL1125917, “Synthesis of halogen-substituted 1,5-benzothiazepine derivatives and their vasodilating and hypotensive activities” (1991).

Assay [1] has as its system Canis familiaris. The assay is described as follows: Antihypertensive activity by the increase in the vertebral blood flow in anesthetized dogs expressed as duration of half of the maximum change in blood flow. Type of assay: functional, Canis lupus familiaris. Summed up:
(§1)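 Anesthetized dogs; compounds given intraarterially. Vertebral blood flow recorded, and a dose-response curve built from peak responses. Potency given as ratio to diltiazem, calculated from the dose-response curves. Half duration is the time, in minutes, that blood flow stays at one-half of the maximum change.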

Assay [2] is filed under the species Canis familiaris. The assay can be described thus: Antihypertensive activity expressed as the ratio of the potency evaluated by increased vertebral blood flow (VBF) to that of diltiazem. The assay is classed as functional, Canis lupus familiaris. In outline:
as §1

Assay [3] is filed under the species Cavia porcellus. The assay is described as follows: Increase in the coronary blood flow (CBF) was determined in isolated guinea pig heart at a dose of 100 ug/heart. The assay is classed as functional. In outline: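 Hartley guinea pig hearts perfused by the Langendorff method with modified Locke-Ringer solution containing defibrinated rabbit blood, at 40 cm H2O and 29 ± 1 °C. Compounds in saline injected into the aortic cannula at 3, 10, 30 or 100 μg/heart. Coronary flow measured by drop counter; graded by the lowest dose giving an increase of at least 0.5 mL/min.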

Assay [4] relates to Rattus norvegicus. The assay is described as follows: Change in blood pressure in spontaneously hypertensive rats 1 hr following 30 mg/kg p.o. Type of assay: functional. The conditions noted are these: route oral. In outline:
(§2)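 Male spontaneously hypertensive rats, fasted 20 h. Compounds dissolved in deionized water and given orally (30 mg/kg; some at 100 mg/kg). Blood pressure measured by tail-cuff in conscious animals. Change (mmHg) taken from the predosing value at 1 and 4 h, or 1 and 5 h, after dosing. N = 3-6.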

Assay [5] has as its system Rattus norvegicus. The assay is described as follows: Hypotensive activity in SHR (spontaneously hypertensive rats) expressed as change in blood pressure(mmHg) after 4 hr dosing at a concentration of 30 mg/kg. Type of assay: functional. Summed up: as §2

For `Cc1ccc(C2Sc3cc(Cl)ccc3N(CCN(C)C)C(=O)C2OC(=O)c2ccc(Cl)cc2[N+](=O)[O-])cc1` (centres undefined), in assay [1], the Half duration worked out at 140 min. Besides, the Potency ratio in assay [2] was found to be 0.02.

Turning to `COc1ccc(C2Sc3cc(Cl)ccc3N(CCN(C)C)C(=O)C2OC(=O)c2ccc(C)cc2)cc1` (centres undefined), in assay [1], the Half duration is recorded as 140 min. Besides, in assay [2], the Potency ratio was 0.33.

`Cc1ccc(C2Sc3cc(Cl)ccc3N(CCN(C)C)C(=O)C2O)cc1` (centres undefined) registered a Half duration in assay [1] of 31 min. In addition, the Potency ratio in assay [2] stood at 0.52.

For the molecule `CCOC(=O)OC1C(=O)N(CCN(C)C)c2ccc(F)cc2SC1c1ccc(OC)cc1` (centres undefined), the Half duration in assay [1] turned out to be 33 min. Besides, the Potency ratio in assay [2] was 0.16. Also, in assay [3], the “Increase in CBF” value was greater than 0.5 mL/min.

Take `COc1ccc(C2Sc3cc(F)ccc3N(CCN(C)C)C(=O)C2OC(=O)c2ccc(C)cc2)cc1` (centres undefined): in assay [1], the Half duration is given as 62 min. Besides, in assay [2], the Potency ratio was found to be 0.26.

In the case of `CCCN(C)CCN1C(=O)C(O)C(c2ccc(OC)cc2)Sc2cc(Cl)ccc21` (centres undefined), the Half duration in assay [1] came out at 35 min. For the same molecule, in assay [2], the Potency ratio was 0.24. For the same molecule, the “Increase in CBF” value in assay [3] is greater than 0.5 mL/min. In addition, the “Change in blood pressure” value in assay [4] was -20 delta mmHg; in assay [5], -27.3 delta mmHg.

In assay [1], `C#CCN(C)CCN1C(=O)C(O)C(c2ccc(OC)cc2)Sc2cc(Cl)ccc21` (centres undefined) displayed a Half duration of 28 min. In assay [2], the Potency ratio turned out to be 0.06.

Consider `COc1ccc(C2Sc3cc(Cl)ccc3N(CCN(C)C)C(=O)C2OC(=O)c2ccc([N+](=O)[O-])cc2)cc1` (centres undefined), for which the Half duration in assay [1] is on record as 75 min. Besides, in assay [2], the Potency ratio is 0.05. Also, the “Increase in CBF” value in assay [3] was greater than 0.5 mL/min.

`Cc1ccc(C2Sc3cc(Cl)ccc3N(CCN(C)C)C(=O)C2OC(=O)c2ccc([N+](=O)[O-])cc2)cc1` (centres undefined) registered a Half duration in assay [1] of 84 min. In assay [2], the Potency ratio is reported as 0.08.

For `Cc1ccc(C2Sc3cc(Cl)ccc3N(CCN(C)C)C(=O)C2OC(=O)c2ccc([N+](=O)[O-])cc2Cl)cc1` (centres undefined), the Half duration in assay [1] is on record as 156 min. Moreover, the Potency ratio in assay [2] was 0.05.

`CCN(C)CCN1C(=O)C(O)C(c2ccc(OC)cc2)Sc2cc(Cl)ccc21` (centres undefined) registered a Half duration in assay [1] of 38 min. Further, the Potency ratio in assay [2] is 0.28. The “Increase in CBF” value in assay [3] is greater than 0.5 mL/min. The “Change in blood pressure” value in assay [4] was -21.3 delta mmHg; in assay [5], -39.3 delta mmHg.

`CC(=O)OC1C(=O)N(CCN(C)C)c2ccc(Cl)cc2SC1c1ccc(C)cc1` (centres undefined) displayed a Half duration in assay [1] of 61 min. In assay [2], the Potency ratio is listed as 0.37.

In assay [1], `CCN(CC)CCN1C(=O)C(OC(C)=O)C(c2ccc(OC)cc2)Sc2cc(Cl)ccc21` (centres undefined) yielded a Half duration of 48 min. The Potency ratio in assay [2] was found to be 0.55. For the same molecule, in assay [3], the “Increase in CBF” value was greater than 0.5 mL/min.

Turning to `COc1ccc(C2Sc3cc(F)ccc3N(CCN(C)C)C(=O)C2O)cc1.Cl` (centres undefined), in assay [1], the Half duration is reported as 40 min. The Potency ratio in assay [2] came to 0.37. Besides, in assay [3], the “Increase in CBF” value was greater than 0.5 mL/min.

In assay [1], `COc1ccc(C2Sc3c(ccc(Cl)c3Cl)N(CCN(C)C)C(=O)C2OC(C)=O)cc1.Cl` (centres undefined) came in with a Half duration of 156 min. Moreover, the Potency ratio in assay [2] is reported as 0.35. Besides, in assay [3], the “Increase in CBF” value was greater than 0.5 mL/min.

For the molecule `COc1ccc(C2Sc3cc(F)ccc3N(CCN(C)C)C(=O)C2OC(C)=O)cc1.Cl` (centres undefined), the Half duration in assay [1] is on record as 71 min. The Potency ratio in assay [2] amounted to 0.37. In addition, in assay [3], the “Increase in CBF” value was greater than 0.5 mL/min. Besides, the “Change in blood pressure” value in assay [4] is given as -64 delta mmHg; in assay [5] it was -50 delta mmHg.

`COc1ccc(C2Sc3cc(Cl)ccc3N(CCN(C)C)C(=O)C2O)cc1.Cl` (centres undefined): in assay [1], the Half duration is 39 min. The Potency ratio in assay [2] was determined as 0.76. Besides, the “Increase in CBF” value in assay [3] is greater than 0.5 mL/min.

Consider `COc1ccc(C2Sc3cc(Cl)c(Cl)cc3N(CCN(C)C)C(=O)C2O)cc1.Cl` (centres undefined), for which the Half duration in assay [1] is reported as 36 min. In assay [2], the Potency ratio came to 0.29. The “Increase in CBF” value in assay [3] is greater than 0.5 mL/min.

In assay [1], `COc1ccc(C2Sc3cccc(Cl)c3N(CCN(C)C)C(=O)C2OC(C)=O)cc1.Cl` (centres undefined) returned a Half duration of 53 min. Further, the Potency ratio in assay [2] came out at 0.62. The “Increase in CBF” value in assay [3] is greater than 0.5 mL/min. Besides, the “Change in blood pressure” value in assay [4] is -22 delta mmHg; in assay [5] it was -13.7 delta mmHg.

Turning to `COc1ccc(C2Sc3c(F)cccc3N(CCN(C)C)C(=O)C2O)cc1.Cl` (centres undefined), the Half duration in assay [1] is 33 min. Further, the Potency ratio in assay [2] was 0.14. For the same molecule, the “Increase in CBF” value in assay [3] was greater than 0.5 mL/min.

Take `COc1ccc(C2Sc3c(F)cccc3N(CCN(C)C)C(=O)C2OC(C)=O)cc1.Cl` (centres undefined): the Half duration in assay [1] was found to be 43 min. The Potency ratio in assay [2] is 0.34. Also, the “Increase in CBF” value in assay [3] was greater than 0.5 mL/min. In addition, the figures for the “Change in blood pressure” value in assay [4] and in assay [5] were -39 delta mmHg and -60.3 delta mmHg, respectively.

With `CCN(C)CCN1C(=O)C(OC)C(c2ccc(OC)cc2)Sc2cc(Cl)ccc21` (single isomer, unassigned; (+)), in assay [1], the Half duration was found to be 41 min. The Potency ratio in assay [2] was determined as 0.5.

In assay [1], `CCCC(=O)OC1C(=O)N(CCN(C)C)c2ccc(Cl)cc2SC1c1ccc(OC)cc1` (single isomer, unassigned; (+)) yielded a Half duration of 41 min. The Potency ratio in assay [2] is recorded as 0.8. For the same molecule, the “Change in blood pressure” value in assay [4] is given as -30 delta mmHg; in assay [5] it was -28 delta mmHg.

For `COc1ccc(C2Sc3ccc(Cl)cc3N(CCN(C)C)C(=O)C2O)cc1` (single isomer, unassigned; (+)), the Half duration in assay [1] came out at 24 min. Also, in assay [2], the Potency ratio was 0.17. Further, the “Increase in CBF” value in assay [3] is less than 0.5 mL/min.

`CCN(CC)CCN1C(=O)C(O)C(c2ccc(OC)cc2)Sc2cc(Cl)ccc21` (single isomer, unassigned; (+)): the Half duration in assay [1] came to 31 min. The Potency ratio in assay [2] was found to be 0.32. For the same molecule, the “Increase in CBF” value in assay [3] was greater than 0.5 mL/min.

As for `CCCCC(=O)OC1C(=O)N(CCN(C)C)c2ccc(Cl)cc2SC1c1ccc(OC)cc1` (single isomer, unassigned; (+)), the Half duration in assay [1] was found to be 42 min. Moreover, the Potency ratio in assay [2] is recorded as 0.67. Moreover, the “Change in blood pressure” value is given as -46 delta mmHg in assay [4] and -39 delta mmHg in assay [5].

Molecule `COc1ccc(C2Sc3cc(Cl)ccc3N(CCN(C)C)C(=O)C2OC(=O)c2ccc([N+](=O)[O-])cc2Cl)cc1` (single isomer, unassigned; (+)) showed a Half duration in assay [1] of 118 min. Further, the Potency ratio in assay [2] came out at 0.08. Moreover, the “Increase in CBF” value in assay [3] was greater than 0.5 mL/min.

Molecule `C=CCN(C)CCN1C(=O)C(O)C(c2ccc(OC)cc2)Sc2cc(Cl)ccc21` (single isomer, unassigned; (+)) gave a Half duration in assay [1] of 34 min. The Potency ratio in assay [2] came to 0.23.

Molecule `COc1ccc(C2Sc3ccc(Cl)cc3N(CCN(C)C)C(=O)C2OC(C)=O)cc1.Cl` (single isomer, unassigned; (+)) returned a Half duration in assay [1] of 29 min. Also, in assay [2], the Potency ratio is 0.93. For the same molecule, the “Increase in CBF” value in assay [3] is greater than 0.5 mL/min.

For `COc1ccc(C2Sc3cc(Cl)ccc3N(CCN(C)C)C(=O)C2OC(C)=O)cc1.Cl` (single isomer, unassigned; (+)), the Potency ratio in assay [2] came out at 1.7. The “Change in blood pressure” value in assay [4] (30 mg/kg) was -86 delta mmHg; in assay [5] (30 mg/kg), -68 delta mmHg.

In the case of `COc1ccc(C2Sc3c(Cl)cccc3N(CCN(C)C)C(=O)C2OC(C)=O)cc1.Cl` (single isomer, unassigned; (+)), the Half duration in assay [1] was found to be 74 min. Besides, in assay [2], the Potency ratio was found to be 0.83. Further, the entries for the “Change in blood pressure” value in assay [4] and in assay [5] were -73.7 delta mmHg and -54.3 delta mmHg, respectively.

For `COc1ccc(C2Sc3c(Cl)cccc3N(CCN(C)C)C(=O)C2O)cc1` (single isomer, unassigned; (-)), the Half duration in assay [1] was 21 min. For the same molecule, in assay [2], the Potency ratio is 0.02. In assay [3], the “Increase in CBF” value is less than 0.5 mL/min.

`COc1ccc(C2Sc3c(Cl)cccc3N(CCN(C)C)C(=O)C2OC(C)=O)cc1.Cl` (single isomer, unassigned; (-)): in assay [1], the Half duration is on record as 22 min. Besides, the Potency ratio in assay [2] was 0.06. Also, the “Increase in CBF” value in assay [3] was less than 0.5 mL/min.

As for `CCN(C)CCN1C(=O)C(OC(C)=O)C(c2ccc(OC)cc2)Sc2cc(Cl)ccc21` (stereo in doubt; 2o), the Half duration in assay [1] is 60 min. Besides, the Potency ratio in assay [2] came to 0.74.

In assay [1], `COc1ccc(C2Sc3cc(Cl)ccc3N(CCN(C)C)C(=O)C2OC(C)=O)cc1.Cl` (stereo in doubt; 2w) had a Half duration of 31 min. Moreover, the Potency ratio in assay [2] is 0.01.

On to `COc1ccc(C2Sc3ccc(Cl)cc3N(CCN(C)C)C(=O)C2OC(C)=O)cc1.Cl` (stereo in doubt; (-)-2ll), for which the Half duration in assay [1] is on record as 12 min. The Potency ratio in assay [2] worked out at 0.03. In addition, the “Increase in CBF” value in assay [3] was less than 0.5 mL/min.
